We go through 22 molecules from ChEMBL document CHEMBL2401707, “Potentiating 1-(2-hydroxypropyl)-2-styryl-5-nitroimidazole derivatives against antibacterial agents: design, synthesis and biology analysis” (Eur J Med Chem, 2013).

In data set [1] the test system is Escherichia coli. Briefly: Antibacterial activity against Escherichia coli assessed as survival after 24 hrs by MTT assay. The format is functional, organism-based. The procedure, abridged:
(§1)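 Broth microdilution in Mueller-Hinton broth. Cells grown to mid-log phase, diluted 10000-fold, and 10⁶ to 10⁷ CFU inoculated per well. Incubated 37 °C for 24 h. Drug-containing medium then added to final 40, 10, 2.5 and 0.25 µg/mL. After 12 h, MTT in PBS added; 4 h later medium discarded and formazan dissolved in DMSO. A490 read; at least three replicates.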

Data set [2] has as its system Bacillus subtilis. Briefly: Antibacterial activity against Bacillus subtilis assessed as survival after 24 hrs by MTT assay. Format: functional, organism-based. The method in brief:
as §1

Data set [3] relates to Bacillus thuringiensis. Briefly: Antibacterial activity against Bacillus thuringiensis assessed as survival after 24 hrs by MTT assay. Format: functional, organism-based. The method in brief:
as §1
On the technique in general: Tetrazolium dyes change colour on reduction, which living cells bring about.

The nature of data set [4]: Cytotoxicity against human macrophages assessed as cell viability after 24 hrs by MTT assay. Format: cell-based, Macrophage. The method in brief:
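Human macrophages in DMEM with 10% FBS and antimycotic, 1.8×10⁴ cells/well. Exposed to 160, 40, 10, 2.5 and 0.25 µg/mL compound (added in 10% DMSO) for 24 h at 37 °C, 5% CO₂. MTT (2.5 mg/mL) added for a further 4 h, formazan dissolved in DMSO.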

Data set [5] has as its system Pseudomonas aeruginosa. Briefly: Antibacterial activity against Pseudomonas aeruginosa assessed as survival after 24 hrs by MTT assay. The format is functional, organism-based. The procedure, abridged:
as §1

Data set [6] in a line: Inhibition of Escherichia coli FabH overexpressed in Escherichia coli DH10B using holo-ACP as substrate after 1 min. The procedure, abridged: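 Enzyme was purified by Ni-NTA with imidazole gradient elution and stored in 20 mM Tris pH 7.6, 100 mM NaCl, 1 mM DTT, 20% glycerol. Reaction: 0.5 nM E. coli FabH, 20 mM Na₂HPO₄ pH 7.0, 0.5 mM DTT, 0.25 mM MgCl₂, 2.5 µM holo-ACP, preincubated 1 min. Started with acetyl-CoA, NADH and NADPH mix; ran 19 min. Stopped with ice-cold TCA; ³H incorporation in pellet counted by liquid scintillation. Inhibitors added from DMSO stock, final DMSO ≤2%; IC50 determined.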

Data set [7] can be described thus: Cytotoxicity against human macrophages assessed as morphological changes at 2.5 to 160 ug/mL after 24 hrs by phase contrast microscopic analysis. The settings on record: macrophage. The format is cell-based. The method in brief:
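Human macrophages exposed for 24 h to 2.5, 10, 40 and 160 µg/mL, Giemsa-stained and examined by phase contrast microscopy. Morphology compared with untreated control cells. The minimum cytotoxic concentration is the level causing a microscopically detectable alteration of normal cell morphology.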

≈ marks a conversion by molar mass, not a printed value.

By IC50 is commonly meant the concentration needed to halve the response being measured. The term CC50 denotes the concentration that lowers cell viability or growth by half.

For the molecule `CC(O)Cn1c([N+](=O)[O-])cnc1/C=C/c1ccccc1` (centres undefined), the IC50 in data set [1] was over 200 µg/mL; in data set [2], 78.9 µg/mL (≈ 289 µM); in data set [3] it was 45.6 µg/mL (≈ 167 µM); in data set [5], 28 µg/mL (≈ 102 µM). Moreover, in data set [4], the CC50 at 24 h amounted to 1500 nM.

With `COc1ccc(/C=C/c2ncc([N+](=O)[O-])n2CC(C)O)cc1` (centres undefined), the IC50 was 46.1 µg/mL (≈ 152 µM) in data set [1]; 12.3 µg/mL (≈ 40.6 µM) in data set [2]; 13.6 µg/mL (≈ 44.8 µM) in data set [3]; 9500 nM in data set [6]; 42.8 µg/mL (≈ 141 µM) in data set [5]. Moreover, in data set [4], the CC50 at 24 h is 560 nM.

On to `CC(O)Cn1c([N+](=O)[O-])cnc1/C=C/c1ccc(Br)cc1` (centres undefined), for which the IC50 in data set [1] was found to be 50.8 µg/mL (≈ 144 µM); in data set [2], 38 µg/mL (≈ 108 µM); in data set [3], 56.2 µg/mL (≈ 160 µM); in data set [5], 15.2 µg/mL (≈ 43.2 µM). Besides, in data set [4], the CC50 at 24 h is 550 nM.

Consider `CC(O)Cn1c([N+](=O)[O-])cnc1/C=C/c1cccc(F)c1` (centres undefined), for which the IC50 came to 120 µg/mL (≈ 412 µM) in data set [1]; 11.8 µg/mL (≈ 40.5 µM) in data set [2]; 79.2 µg/mL (≈ 272 µM) in data set [3]; 8900 nM in data set [6]; 15 µg/mL (≈ 51.5 µM) in data set [5]. The CC50 at 24 h in data set [4] was determined as 1030 nM.

On to `CC(O)Cn1c([N+](=O)[O-])cnc1/C=C/c1ccc(Cl)cc1` (centres undefined), for which the IC50 in data set [1] was found to be 102 µg/mL (≈ 331 µM); in data set [2], 79.5 µg/mL (≈ 258 µM); in data set [3], 52.5 µg/mL (≈ 171 µM); in data set [5], 17.6 µg/mL (≈ 57.2 µM). In addition, the CC50 at 24 h in data set [4] is 980 nM.

`CC(O)Cn1c([N+](=O)[O-])cnc1/C=C/c1ccc(F)cc1` (centres undefined): the IC50 was 45.3 µg/mL (≈ 156 µM) in data set [1], 47.1 µg/mL (≈ 162 µM) in data set [2], 28.1 µg/mL (≈ 96.5 µM) in data set [3] and 24.2 µg/mL (≈ 83.1 µM) in data set [5]. The CC50 at 24 h in data set [4] amounted to 420 nM.

For the molecule `CC(O)Cn1c([N+](=O)[O-])cnc1/C=C/c1cccc(Cl)c1` (centres undefined), the IC50 in data set [1] stood at 86.7 µg/mL (≈ 282 µM); in data set [2] it was 55.3 µg/mL (≈ 180 µM); in data set [3], 21.4 µg/mL (≈ 69.5 µM); in data set [5], 35 µg/mL (≈ 114 µM). In addition, the CC50 at 24 h in data set [4] turned out to be 520 nM.

Take `COc1ccccc1/C=C/c1ncc([N+](=O)[O-])n1CC(C)O` (centres undefined): the IC50 in data set [1] was 78.6 µg/mL (≈ 259 µM); in data set [2], 10.5 µg/mL (≈ 34.6 µM); in data set [3], 19.1 µg/mL (≈ 63 µM); in data set [5] it was 83.8 µg/mL (≈ 276 µM). The CC50 at 24 h in data set [4] is 480 nM.

As to `CC(O)Cn1c([N+](=O)[O-])cnc1/C=C/c1ccc([N+](=O)[O-])cc1` (centres undefined), the IC50 is 36.8 µg/mL (≈ 116 µM) in data set [1]; 32.5 µg/mL (≈ 102 µM) in data set [2]; 11.7 µg/mL (≈ 36.8 µM) in data set [3]; 4600 nM in data set [6]; 5.9 µg/mL (≈ 18.5 µM) in data set [5]. Also, the CC50 at 24 h in data set [4] was determined as 410 nM.

As for `COc1cccc(/C=C/c2ncc([N+](=O)[O-])n2CC(C)O)c1` (centres undefined), the IC50 in data set [1] came out at 181 µg/mL (≈ 595 µM); in data set [2] it was 25.7 µg/mL (≈ 84.7 µM); in data set [3] it was 56.2 µg/mL (≈ 185 µM); in data set [5], 6.7 µg/mL (≈ 22.1 µM). In addition, the CC50 at 24 h in data set [4] is 1300 nM.

Turning to `CC(O)Cn1c([N+](=O)[O-])cnc1/C=C/c1cccc(Br)c1` (centres undefined), the IC50 in data set [1] came out at 45.4 µg/mL (≈ 129 µM); in data set [2] it was 15.3 µg/mL (≈ 43.4 µM); in data set [3], 8.2 µg/mL (≈ 23.3 µM); in data set [6] it was 10800 nM; in data set [5] it was 30.9 µg/mL (≈ 87.7 µM). For the same molecule, the CC50 at 24 h in data set [4] is 620 nM.

As to `CC(O)Cn1c([N+](=O)[O-])cnc1/C=C/c1ccccc1F` (centres undefined), the IC50 was found to be 72.7 µg/mL (≈ 250 µM) in data set [1], 3.4 µg/mL (≈ 11.7 µM) in data set [2], 60.3 µg/mL (≈ 207 µM) in data set [3] and 39.4 µg/mL (≈ 135 µM) in data set [5]. Further, the CC50 at 24 h in data set [4] was 1410 nM.

`CC(O)Cn1c([N+](=O)[O-])cnc1/C=C/c1ccccc1Cl` (centres undefined): the IC50 in data set [1] came to 56.3 µg/mL (≈ 183 µM); in data set [2] it was 7.5 µg/mL (≈ 24.4 µM); in data set [6], 11500 nM; in data set [5], 15.4 µg/mL (≈ 50 µM). Also, the CC50 at 24 h in data set [4] was determined as 480 nM.

As for `Cc1ccc(/C=C/c2ncc([N+](=O)[O-])n2CC(C)O)cc1` (centres undefined), the IC50 was 111 µg/mL (≈ 388 µM) in data set [1]; 8.9 µg/mL (≈ 31 µM) in data set [2]; 8.6 µg/mL (≈ 29.9 µM) in data set [3]; 78800 nM in data set [6]; 22.8 µg/mL (≈ 79.4 µM) in data set [5]. The CC50 at 24 h in data set [4] was determined as 860 nM.

On to `CC(O)Cn1c([N+](=O)[O-])cnc1/C=C/c1c(F)cccc1Cl` (centres undefined), for which the IC50 is 119 µg/mL (≈ 365 µM) in data set [1], 112 µg/mL (≈ 343 µM) in data set [2], 6.1 µg/mL (≈ 18.7 µM) in data set [3] and 5.7 µg/mL (≈ 17.5 µM) in data set [5]. Also, the CC50 at 24 h in data set [4] is 710 nM.

Consider `CC(O)Cn1c([N+](=O)[O-])cnc1/C=C/c1ccc(Cl)cc1Cl` (centres undefined), for which the IC50 in data set [1] worked out at 111 µg/mL (≈ 325 µM); in data set [2], 58.1 µg/mL (≈ 170 µM); in data set [3], 18.8 µg/mL (≈ 54.9 µM); in data set [5] it was 8.7 µg/mL (≈ 25.4 µM). Besides, the CC50 at 24 h in data set [4] came to 810 nM.

Consider `CC(O)Cn1c([N+](=O)[O-])cnc1/C=C/c1ccc(N(C)C)cc1` (centres undefined), for which the concentration for half-maximal inhibition (IC50) in data set [1] is 108 µg/mL (≈ 342 µM); in data set [2], 56.5 µg/mL (≈ 179 µM); in data set [3] it was over 200 µg/mL; in data set [5], 75 µg/mL (≈ 237 µM). The CC50 at 24 h in data set [4] worked out at 680 nM.

For `CC(O)Cn1c([N+](=O)[O-])cnc1/C=C/c1cccc([N+](=O)[O-])c1` (centres undefined), the IC50 in data set [1] is 38.8 µg/mL (≈ 122 µM); in data set [2], 31.1 µg/mL (≈ 97.7 µM); in data set [3], 20.6 µg/mL (≈ 64.7 µM); in data set [6], 5100 nM; in data set [5] it was 32.7 µg/mL (≈ 103 µM). Also, in data set [4], the CC50 at 24 h is 430 nM.

Turning to `CC(O)Cn1c([N+](=O)[O-])cnc1/C=C/c1ccccc1Br` (centres undefined), the IC50 in data set [1] worked out at 63.6 µg/mL (≈ 181 µM); in data set [2], 6 µg/mL (≈ 17 µM); in data set [3], 11.4 µg/mL (≈ 32.4 µM); in data set [5], 11.1 µg/mL (≈ 31.5 µM). The CC50 at 24 h in data set [4] came out at 490 nM.

Regarding `CC(O)Cn1c([N+](=O)[O-])cnc1/C=C/c1ccccc1[N+](=O)[O-]` (centres undefined), the Activity entry in data set [7] is “Non-toxic”. Moreover, the IC50 in data set [1] is 40.3 µg/mL (≈ 127 µM); in data set [2], 12.3 µg/mL (≈ 38.6 µM); in data set [3], 72.9 µg/mL (≈ 229 µM); in data set [6], 11000 nM; in data set [5] it was 7.4 µg/mL (≈ 23.2 µM). Moreover, the CC50 at 24 h in data set [4] is 1090 nM.

Consider `CC(O)Cn1c([N+](=O)[O-])cnc1/C=C/c1ccc2ccccc2c1` (centres undefined), for which the IC50 in data set [1] is 108 µg/mL (≈ 335 µM); in data set [2], 23.5 µg/mL (≈ 72.7 µM); in data set [3] it was 52.2 µg/mL (≈ 161 µM); in data set [6] it was 43200 nM; in data set [5] it was 42.1 µg/mL (≈ 130 µM). In addition, the CC50 at 24 h in data set [4] amounted to 790 nM.

`NC[C@H]1O[C@H](O[C@H]2[C@H](O)[C@@H](O[C@H]3O[C@H](CO)[C@@H](O)[C@H](N)[C@H]3O)[C@H](N)C[C@@H]2N)[C@H](O)[C@@H](O)[C@@H]1O` [KANAMYCIN]: the IC50 in data set [1] turned out to be 47.3 µg/mL (≈ 97.6 µM); in data set [2] it was 8.9 µg/mL (≈ 18.4 µM); in data set [3] it was 9.5 µg/mL (≈ 19.6 µM); in data set [6], 6300 nM; in data set [5] it was 6.8 µg/mL (≈ 14 µM).
